Experimental data published in ChEMBL document CHEMBL1123463, “Two stereoisomeric imidazoline derivatives: synthesis and optical and alpha 2-adrenoceptor activities” (J Med Chem, 1986).
One block for each molecule: values may come before it.

Experiments:
Rattus norvegicus [1] = test: Maximal decrease of heart rate calculated as bradycardiac activity after intravenous injection of 5.61ug/kg in rats; format: functional
Procedure, shortened: (§1)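 Anesthetized male normotensive Wistar rats (200-350 g; ip sodium pentobarbitone 75.0 mg/kg), cannulated trachea, kept at ca. 37 °C rectal. Pulse rate recorded continuously; following ~20 min stabilization each rat received one iv dose in saline (1 mL/kg, expressed as hydrochloride). Maximal fall in heart rate measured.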

Rattus norvegicus [2] = test: Maximal decrease of arterial blood pressure (MAP)after intravenous injection of compound at a dose of 0.561 ug/kg in rats; format: functional
Procedure, shortened: (§2)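 Male normotensive Wistar rats (200-350 g) anesthetized with ip sodium pentobarbitone 75.0 mg/kg; trachea cannulated, spontaneous breathing, rectal temperature ca. 37 °C. Arterial pressure recorded continuously. After ~20 min stabilization, single iv injection in saline (1 mL/kg; doses as hydrochloride), one injection per animal. Read-out: maximal fall in mean arterial pressure.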

Rattus norvegicus [3] = test: Maximal decrease of heart rate calculated as bradycardiac activity after intravenous injection of 3.16 ug/kg in rats; format: functional; procedure, shortened: as §1
[4] = molecular target: T1, Adrenergic receptor alpha-2 (Rattus norvegicus, UniProt P22086+P19328+P22909); test: Compound was tested for its ability to inhibit specific binding of [3H]clonidine to alpha-2 adrenergic receptor in rat brain; format: tissue-based
T1 sequence (P22086 whole entry): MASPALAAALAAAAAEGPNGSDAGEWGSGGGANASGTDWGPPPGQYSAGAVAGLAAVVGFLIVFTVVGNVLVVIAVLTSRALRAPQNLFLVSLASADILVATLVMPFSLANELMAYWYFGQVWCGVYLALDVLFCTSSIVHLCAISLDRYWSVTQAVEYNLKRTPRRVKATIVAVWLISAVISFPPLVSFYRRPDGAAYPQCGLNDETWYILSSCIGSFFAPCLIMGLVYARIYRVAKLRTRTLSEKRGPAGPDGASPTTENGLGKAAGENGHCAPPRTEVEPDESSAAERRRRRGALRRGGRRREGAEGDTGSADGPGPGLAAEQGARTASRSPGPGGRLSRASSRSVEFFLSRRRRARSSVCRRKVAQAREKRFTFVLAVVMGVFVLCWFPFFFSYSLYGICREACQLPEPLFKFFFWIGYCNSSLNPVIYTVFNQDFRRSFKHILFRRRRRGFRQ
T1 sequence (P19328 whole entry): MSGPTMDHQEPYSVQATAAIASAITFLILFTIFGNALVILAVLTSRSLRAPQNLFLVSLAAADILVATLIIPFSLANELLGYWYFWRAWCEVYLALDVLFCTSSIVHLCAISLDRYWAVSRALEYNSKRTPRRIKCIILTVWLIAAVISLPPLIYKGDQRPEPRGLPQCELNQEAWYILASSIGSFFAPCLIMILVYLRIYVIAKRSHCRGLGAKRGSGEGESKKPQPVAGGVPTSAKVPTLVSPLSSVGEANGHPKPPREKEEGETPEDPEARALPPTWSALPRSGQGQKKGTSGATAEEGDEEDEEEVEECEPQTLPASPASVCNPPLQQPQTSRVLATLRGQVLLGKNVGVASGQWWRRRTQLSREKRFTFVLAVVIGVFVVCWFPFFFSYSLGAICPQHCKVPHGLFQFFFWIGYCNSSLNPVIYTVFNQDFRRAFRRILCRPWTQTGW
T1 sequence (P22909 whole entry): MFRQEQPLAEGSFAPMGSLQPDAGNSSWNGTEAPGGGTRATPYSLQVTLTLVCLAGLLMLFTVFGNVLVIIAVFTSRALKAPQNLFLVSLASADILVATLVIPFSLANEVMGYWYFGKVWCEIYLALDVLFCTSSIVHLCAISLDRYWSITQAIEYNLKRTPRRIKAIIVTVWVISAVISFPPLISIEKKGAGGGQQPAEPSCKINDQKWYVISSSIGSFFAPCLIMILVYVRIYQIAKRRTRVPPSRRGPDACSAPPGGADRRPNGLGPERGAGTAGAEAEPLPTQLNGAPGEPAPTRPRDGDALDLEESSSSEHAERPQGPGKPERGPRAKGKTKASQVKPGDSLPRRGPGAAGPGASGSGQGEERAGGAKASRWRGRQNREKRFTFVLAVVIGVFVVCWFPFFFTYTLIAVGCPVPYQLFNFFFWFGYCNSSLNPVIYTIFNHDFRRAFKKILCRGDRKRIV

Rattus norvegicus [5] = test: Maximal decrease of heart rate calculated as bradycardiac activity after intravenous injection of 10 ug/kg in rats; format: functional; procedure, shortened: as §1
Rattus norvegicus [6] = test: Maximal decrease of arterial blood pressure (MAP) after intravenous injection of compound at a dose of 3.16 ug/kg in rats; format: functional; procedure, shortened: as §2
Rattus norvegicus [7] = test: Maximal decrease of arterial blood pressure (MAP) after intravenous injection of compound at a dose of 1 ug/kg in rats; format: functional; procedure, shortened: as §2
Rattus norvegicus [8] = test: Maximal decrease of heart rate calculated as bradycardiac activity after intravenous injection of 1 ug/kg in rats; format: functional; procedure, shortened: as §1
Rattus norvegicus [9] = test: Maximal decrease of arterial blood pressure(MAP) after intravenous injection of compound at a dose of 5.61ug/kg in rats; format: functional; procedure, shortened: as §2
Rattus norvegicus [10] = test: Maximal decrease of arterial blood pressure (MAP) after intravenous injection of compound at a dose of 10 ug/kg in rats; format: functional; procedure, shortened: as §2
Rattus norvegicus [11] = test: Maximal decrease of heart rate calculated as bradycardiac activity after intravenous injection of 0.561 ug/kg in rats; format: functional; procedure, shortened: as §1
[12] = molecular target: T1, Adrenergic receptor alpha-2; test: Compound was tested for its ability to inhibit specific binding of [3H]clonidine to alpha-2-adrenoceptor in rat brain; format: tissue-based

- IC50 [4]: 7.25 nM
Compound: CC(Oc1c(Cl)cccc1Cl)C1=NCCN1.Cl (racemic) [LOFEXIDINE HYDROCHLORIDE]
- Heart rate (Rattus norvegicus [1]): -132
- MAP (Rattus norvegicus [2]): -22.6 mmHg
- Heart rate (Rattus norvegicus [3]): -137
- Heart rate (Rattus norvegicus [5]): -138
- MAP (Rattus norvegicus [6]): -37.6 mmHg
- MAP (Rattus norvegicus [7]): -26.8 mmHg
- Heart rate (Rattus norvegicus [8]): -83
- MAP (Rattus norvegicus [9]): -48.8 mmHg
- MAP (Rattus norvegicus [10]): -54.2 mmHg
- Heart rate (Rattus norvegicus [11]): -52

- IC50 [12]: 43 nM
Compound: CC(Oc1c(Cl)cccc1Cl)C1=NCCN1.Cl (single isomer, unassigned; (+)) [LOFEXIDINE HYDROCHLORIDE]
- Heart rate (Rattus norvegicus [3]): -36
- Heart rate (Rattus norvegicus [5]): -61
- MAP (Rattus norvegicus [6]): -11.7 mmHg
- MAP (Rattus norvegicus [7]): -7.4 mmHg
- Heart rate (Rattus norvegicus [8]): -7
- MAP (Rattus norvegicus [10]): -10.6 mmHg

- IC50 [12]: 3.6 nM
Compound: CC(Oc1c(Cl)cccc1Cl)C1=NCCN1.Cl (stereo in doubt) [LOFEXIDINE HYDROCHLORIDE]
- Heart rate (Rattus norvegicus [1]): -96
- Heart rate (Rattus norvegicus [3]): -97
- Heart rate (Rattus norvegicus [5]): -134
- MAP (Rattus norvegicus [6]): -29.8 mmHg
- MAP (Rattus norvegicus [7]): -13.8 mmHg
- Heart rate (Rattus norvegicus [8]): -46
- MAP (Rattus norvegicus [9]): -41.6 mmHg
- MAP (Rattus norvegicus [10]): -53 mmHg
